Shown are actives, neighbours in structure and some others; about 3.7% of the full set was active somewhere.
Dynein transport – blocks dynein driven cargo transport along microtubules. 3617.4 mouse cells, GR-EGFP nuclear translocation imaging; test concentration mostly 20 µM; stimulated with dexamethasone, 1 µM; stronger effect = lower value. z-score, hits read low. 220,000 compounds, 0.47% hits;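 active means plate z-score of nuclear minus cytoplasmic receptor signal below a set negative limit, without overly bright fluorescence or cell loss, cut at about -3.5 in these data, passing the limit was not always enough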;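 further: z-score of nuclear minus cytoplasmic ring GR-EGFP intensity difference per well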
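Buffer or medium: tet-free, stripped-serum medium; Also added: dexamethasone, 1.0 µM final; Technique: high-content fluorescence imaging after fixation; Times: 48 h induction, 1 h compound, 30 min dex at 37 °C; Read-out: per-cell GR-EGFP intensity, nucleus versus surrounding cytoplasmic ring, well-averaged.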
Mdm2-MdmX inh – disrupts the human Mdm2-MdmX interaction; AID 485346; inhibition, % at 8 µM; SaOS-2 split-luciferase Mdm2/MdmX complementation, luminescence; 330,000 compounds, 3% hits;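 active means inhibition of at least 50% at 8 µM in the primary screen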
UPR CHOP act – activators of apoptotic arm of unfolded protein response (CHOP); CHO-CHOP luciferase reporter, UPR activation, luminescence; percent of tunicamycin response over DMSO baseline; activation, % at 10 µM; 330,000 compounds, 0.34% hits; AID 449763;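 active means at 10 µM dose, activation of 40% or more, normalized to positive control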;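 further: 100% = tunicamycin at 10 µg/mL and 0% = DMSO alone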
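System: CHO-CHOP luciferase reporter cell line | Buffer or medium: F12 medium containing 10% fetal bovine serum | Doses: One dose, 10 µM in 0.5% DMSO | Times: 6 h compound exposure at 37 °C after overnight seeding | Signal: Luciferase luminescence | Read-out: % activation vs tunicamycin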
MDM2 E3 inh – blocks human Mdm2 ubiquitin ligase activity; Q00987; cell-based MDM2 ubiquitination luciferase reporter, 2 h; 0 = plate control, 100 = twice control, blank-subtracted; signal enhancement, % at 5 µM; 210,000 compounds, 0.11% hits;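 active means signal enhancement of 30% or more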;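 further: luminescence tracks abundance of the self-degrading MDM2-luciferase fusion protein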
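Assay system: stable mammalian line carrying autodegrading MDM2–luciferase fusion reporter; amount: 2000 cells seeded into each well; buffer or medium: DMEM; benchmarks: plate control and blank wells; signal: luciferase luminescence; timing: 2 h compound exposure at 37 °C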
Beta2AR agonist – activates human beta-2 adrenergic receptor causing internalization; P07550; Am2.2-beta2AR cells, FAP receptor internalization, flow cytometry; response, % (no concentration beside the values); 340,000 compounds, 0.43% hits; AID 504454;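 active means response above a set limit, near 3 SD of response in nonfluorescent compounds, cut at about 42% in these data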
Target sequence (P07550 whole entry, looked up): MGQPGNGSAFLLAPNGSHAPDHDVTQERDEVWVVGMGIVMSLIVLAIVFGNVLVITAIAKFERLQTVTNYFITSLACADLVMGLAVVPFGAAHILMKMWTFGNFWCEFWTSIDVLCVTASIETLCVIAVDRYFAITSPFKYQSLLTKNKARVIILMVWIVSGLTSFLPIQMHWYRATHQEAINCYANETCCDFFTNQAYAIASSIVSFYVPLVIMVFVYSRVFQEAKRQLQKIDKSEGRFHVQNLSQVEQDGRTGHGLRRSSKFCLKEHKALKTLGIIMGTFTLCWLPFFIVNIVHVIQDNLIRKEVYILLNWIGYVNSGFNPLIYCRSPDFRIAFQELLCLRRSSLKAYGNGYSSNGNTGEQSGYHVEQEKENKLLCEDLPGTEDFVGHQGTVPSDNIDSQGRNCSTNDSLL
XBP1 UPR activ – adaptive UPR (XBP1) activation; activation, % at 20 µM; CHO-XBP1 luciferase reporter, IRE1-XBP1 UPR activation, luminescence; percent of tunicamycin response, DMSO as zero; 330,000 compounds, 0.33% hits;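 active means versus positive control, 20 µM dose yields 30% or more activation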;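 further: 100% = tunicamycin at 10 µg/mL and 0% = DMSO only wells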
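Material: CHO-XBP1 cells stably carrying IRE1-XBP1-driven luciferase reporter / Amount: 1000 cells per well / Compound: 20 µM, 1% DMSO / Times: 6 h treatment, 37 °C / Detection: luciferase luminescence / Measure: % activation of reporter signal versus tunicamycin and DMSO controls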
Mdm2 MdmX conf – human Mdm2/MdmX binding inhibition, confirmed; AID 489028; luminescent assay; inhibition, % at 8 µM; 10,000 compounds, 55% hits; shares compounds with Mdm2-MdmX inh; in the data active means inhibition above about 40%
FLuc counter – counter-screen for Mdm2/MdmX inhibitors: full-length luciferase | shares compounds with Mdm2-MdmX inh | SaOS-2 full-length luciferase counterscreen, luminescence | inhibition, % at 8 µM | 6,200 compounds, 77% hits | AID 504607;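 active means mean inhibition at 8 µM reaching about 37%, which flags the compound as non-specific, limit read from the data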;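 further: p53-null SaOS-2 cells with luciferase driven by a doxycycline-inducible promoter; compound on cells about two nights before reading with doxycycline added after day one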
The depositor's hits bear a star; nt = not tested or not shown.

SMILES	Dynein transport	Mdm2-MdmX inh	UPR CHOP act	MDM2 E3 inh	Beta2AR agonist	XBP1 UPR activ	Mdm2 MdmX conf	FLuc counter
C/C(=C\c1ccccc1F)C(=O)c1c(C)cc(C)[nH]c1=O	nt	13.4	1.0	nt	-3.1	-1.3	nt	nt
O=[N+]([O-])c1ccc(N=Nc2c(O)[nH]c3ccc(F)cc23)cc1	nt	54.2*	8.0	nt	-0.9	16.6	-44.2	nt
C=C(C)Cn1c(SCC(=O)N/N=C/c2c(O)ccc3ccccc23)nc2ccccc2c1=O	-0.455	82.6*	2.8	6.0	-3.3	-2.2	56.3*	31.4
N/C(=N\OC(=O)c1cccc(F)c1)c1ccccn1	nt	-84.8	-8.5	nt	-8.4	-8.4	nt	nt
Cc1nn(CCO)c(N)c1C1(O)C(=O)Nc2c(Cl)cc(Cl)cc21 (centres undefined)	1.02	-1.3	1.0	-16.8	-0.1	-4.1	nt	nt
Cn1cc([N+](=O)[O-])c(C(=O)Nc2cc(Oc3cccnc3)cc([N+](=O)[O-])c2)n1	-2.94	81.7*	22.1	-2.0	nt	-2.9	6.9	nt
COc1ccccc1CC1CC(=O)N(c2cccc(Cl)c2C)C1=O (centres undefined)	nt	-2.4	1.0	nt	10.2	-3.7	nt	nt
CCc1nn(CCCC(=O)N2CCN(c3cccc(C)c3C)CC2)c(=O)c2cc3occc3n12	nt	92.8*	12.2	nt	-1.4	-8.7	61.4*	78.1*
COc1ccc(C2c3ccc(O)cc3Oc3ncn(CCCO)c(=N)c32)cc1 (centres undefined)	1.27	13.7	0.3	-8.1	-22.1	-2.2	nt	nt
CCOc1ccc(Br)cc1/C(C)=N\NC1=NCCN1	-1.39	69.5*	1.0	nt	-2.2	-6.8	54.8*	56.5*
CSc1nc2c(c(=O)[nH]c(=O)n2C)n1CCCc1ccccc1	nt	15.5	-1.9	nt	4.4	2.5	nt	nt
COc1ccc(C2=NN(C(=O)/C=C/c3ccccc3)C(c3ccccc3)C2)c(OC(C)=O)c1 (centres undefined)	-0.24	58.2*	1.1	-10.3	-2.0	-1.4	14.9	nt
Cc1ccc(Cn2c(C(C)Nc3nc(-c4ccc(F)cc4)cs3)nc3cc(C(F)(F)F)ccc32)cc1 (centres undefined)	nt	50.3*	-0.9	nt	-1.2	-0.4	-0.7	nt
Cc1cccc(OCC(=O)NCCCNC(=O)c2cnccn2)c1	nt	19.4	2.3	nt	4.7	-3.0	nt	nt
Cc1cccc(/N=C/c2sc3ccccc3c2O)n1	-0.533	11.6	0.5	-42.6	9.7	1.7	nt	nt
COc1cc(/C=C2/OC(=O)c3cc([N+](=O)[O-])ccc32)cc(OC)c1OC	-0.91	67.2*	0.7	nt	-0.3	4.8	0.0	nt
CC(=O)Nc1ccc(S(=O)(=O)N(C)c2ccc(OCCOc3ccccc3F)cc2)cc1	nt	23.4	1.2	nt	-2.2	-2.6	nt	nt
COc1cccc(/C=C2\SC(=S)N(CCCC(=O)Nc3cc(C)on3)C2=O)c1	nt	51.9*	-2.6	nt	-2.9	5.2	57.9*	70.0*
NNC(=O)[C@@H]1C[C@@H]1c1ccccc1	0.478	11.9	0.0	nt	-5.4	0.6	nt	nt
CC1(C)Cc2ccccc2C(c2cc3ccccc3oc2=O)=N1	-0.0813	62.3*	-0.8	4.6	5.3	2.5	26.3	nt
O=C(Nc1ccc([N+](=O)[O-])cc1Cl)c1cc(Cl)ccc1O	nt	100.4*	16.0	nt	20.8	-9.3	96.5*	51.2*
Cc1ccsc1/C=N/NC(=O)c1cc(-c2ccncc2)nc2ccccc12	-0.922	57.5*	-1.7	-12.5	18.1	9.3	59.6*	58.0*
Cc1cccc2cc(/C=C/C(=O)c3ccco3)c(Cl)nc12	-0.243	4.2	2.7	-4.5	-1.1	7.5	nt	nt
O=C(CN1CCCCCC1)NCc1ccccc1	-0.547	-6.5	-1.6	-7.6	4.6	-1.6	nt	nt
O=C(NCC1CCCO1)C1CCN(S(=O)(=O)c2ccc(Br)cc2)CC1 (centres undefined)	nt	1.4	-0.3	nt	-3.6	-2.9	nt	nt
SMILES	Dynein transport	Mdm2-MdmX inh	UPR CHOP act	MDM2 E3 inh	Beta2AR agonist	XBP1 UPR activ	Mdm2 MdmX conf	FLuc counter
O=C(N/N=C/c1ccc(O)cc1O)c1ccc(CN2C(=O)c3cccc4cccc2c34)cc1	-0.627	75.3*	-1.8	-6.2	8.3	-2.0	74.5*	29.2
O=c1c(N=Nc2ccc(O)cc2)c(-c2ccccc2)[nH]n1-c1ccc([N+](=O)[O-])cc1	0.542	100.5*	18.7	-9.0	7.0	11.6	18.8	nt
CCOc1ccc(CN(C)c2ccc(S(=O)(=O)N3CCN(C)CC3)cc2[N+](=O)[O-])cc1OC	nt	-11.0	3.1	nt	-6.0	-3.2	nt	nt
CCC(C)Sc1cc(-c2nc3cc(C)ccn3c2NC2CCCCC2)ccc1OC (centres undefined)	nt	84.3*	3.7	nt	11.4	1.4	-11.5	nt
Cn1nccc1C(=O)Nc1cccc(S(=O)(=O)N2CCOCC2)c1	nt	18.0	-0.2	nt	-0.1	-4.1	nt	nt
Cn1cc([N+](=O)[O-])c(C(=O)Nc2ccc(C(=O)N3CCCCC3)cc2)n1	0.00164	27.0	0.9	2.2	4.1	-0.9	nt	nt
COc1cccc(CNC(=O)c2cccc(S(=O)(=O)N3CCN(Cc4ccccc4)CC3)c2)c1	nt	nt	nt	nt	-2.4	nt	nt	nt
Cc1ccc(OCCn2cnc3c2c(=O)n(C)c(=O)n3C)cc1	nt	19.8	0.2	nt	3.9	-2.0	nt	nt
Cc1ccc(NC(=S)/N=C(\N)Nc2nc(C)c3cc(C)ccc3n2)c(C)c1	-1.02	71.9*	2.1	-0.1	-2.3	5.2	41.4*	79.4*
O=C(OCCN1C(=O)c2cccc3c(N4CCOCC4)ccc(c23)C1=O)c1ccccc1Cl	0.965	nt	nt	-10.8	-77.2	nt	nt	nt
COc1ccccc1C(CNC(=O)CCNC(=O)c1ccccc1Cl)N1CCCC1 (centres undefined)	nt	16.4	0.3	nt	-1.7	-2.7	nt	nt
CCN1CC(CN(C)Cc2nc(Cc3ccccc3)no2)CC1=O (centres undefined)	-0.718	-3.4	-1.6	-8.7	3.9	-1.1	nt	nt
COc1ccc(-c2csc(NC(=S)NC(=O)c3ccccc3)n2)cc1Br	-0.375	55.5*	-0.1	-6.3	3.0	0.5	38.4	85.0*
CC(=O)Nc1ccc(C(=O)c2ccccc2)cc1	0.905	21.5	-1.4	-19.2	-8.5	0.5	nt	nt
CC(=O)c1cccc(NC(=O)Nc2ccc3c(c2)N(C)C(=O)CS3)c1	-0.215	51.2*	1.8	-9.2	14.5	-2.8	19.5	nt

Screening data: PubChem BioAssay, several laboratories
